Assay outcomes (PubChem BioAssay)
Scp-1 inhibitor: inhibitors of human Scp-1 phosphatase; Q9GZU7; Recombinant Scp1, phosphopeptide, malachite green phosphate absorbance; inhibition, % at 20 µM; hit rate 0.88% among 340,000; AID 493091;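 active means inhibition above about 50% at 20 µM, limit read from the data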;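 further: plate controls were DMSO wells with enzyme for no effect and wells lacking enzyme for full effect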
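Times: enzyme reaction 45 min at room temperature, colour 5 min, stabilisation 30 min. Material: SCP-1 catalytic fragment, aa 76-261. Medium: Acidic Tris acetate buffer with magnesium and detergent. Signal: colorimetric free-phosphate detection, absorbance 630 nm. Read-out basis: % inhibition of SCP-1 phosphate liberation. Reagent: Phosphorylated 17-residue peptide substrate.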
LMPTP block: LMPTP (human) inhibition; AID 651560; hit rate 0.22% among 360,000; recombinant LMPTP-A, OMFP fluorogenic substrate, fluorescence intensity; inhibition, % at 20 µM; P24666;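 active means compounds that cut the enzyme signal by at least half of the control window in the single-dose screen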;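 further: plate controls were DMSO wells with enzyme plus substrate for no effect and substrate without enzyme for full effect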
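test system = LMPTP-A | amount = 0.625 nM LMPTP-A final | reagent = fluorogenic phosphatase substrate OMFP at 400 µM final | incubation = 50 min at room temperature | benchmarks = no-enzyme low control, uninhibited high control | medium = Bis-Tris pH 6.0, DTT, detergent | signal = fluorescence intensity of OMFP turnover product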
GRK2 aptamer HTS: human GRK2 inhibition via aptamer displacement | P25098 | bead flow cytometry, FAM-aptamer displacement from GRK2 | inhibition of aptamer binding, % at 10 µM | hit rate 0.59% among 330,000;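 active means inhibition of aptamer binding above 40%, roughly 3 SD of noise, on plates passing a quality check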;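 further: median bead fluorescence of bound FAM aptamer so fluorescent compounds give negative values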
STEP inh: inhibitors of human striatal-enriched phosphatase STEP | AID 588621 | recombinant STEP, OMFP fluorogenic substrate, fluorescence | inhibition, % at 20 µM | hit rate 0.25% among 360,000 | P54829;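 active means inhibition at 20 µM, scaled per plate between control wells, above about 37%, limit read from the data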;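 further: 0% = DMSO with enzyme and substrate and 100% = substrate only without enzyme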
Target sequence (P54829 whole entry, looked up): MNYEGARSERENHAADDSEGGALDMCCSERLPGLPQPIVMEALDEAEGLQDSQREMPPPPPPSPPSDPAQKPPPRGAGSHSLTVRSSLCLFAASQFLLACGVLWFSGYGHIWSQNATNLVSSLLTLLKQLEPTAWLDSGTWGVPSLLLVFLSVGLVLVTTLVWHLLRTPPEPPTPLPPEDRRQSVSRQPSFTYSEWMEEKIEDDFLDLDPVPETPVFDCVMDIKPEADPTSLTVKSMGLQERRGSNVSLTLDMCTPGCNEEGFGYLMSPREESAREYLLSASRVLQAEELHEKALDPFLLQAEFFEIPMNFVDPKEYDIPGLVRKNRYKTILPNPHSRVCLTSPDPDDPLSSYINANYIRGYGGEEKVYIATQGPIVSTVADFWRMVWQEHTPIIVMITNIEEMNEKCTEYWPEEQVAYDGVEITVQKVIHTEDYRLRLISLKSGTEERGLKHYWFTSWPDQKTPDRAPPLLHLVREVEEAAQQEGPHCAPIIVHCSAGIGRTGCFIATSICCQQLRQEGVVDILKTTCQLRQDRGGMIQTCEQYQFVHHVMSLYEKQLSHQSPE
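Test system: STEP tyrosine phosphatase / Reagent: OMFP at 25 µM / Doses: 20 µM, 1% DMSO / Read-out: percent inhibition scaled to no-enzyme and uninhibited-enzyme controls, plate-pattern corrected / Detection: FITC-channel fluorescence of OMFP product / Medium: Bis-Tris buffer pH 6.0, 2.5 mM DTT, 0.005% Tween 20 / Schedule: 20 min at room temperature, dark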
DNMT1 inh: blocks human DNA methyltransferase DNMT1 | P26358 | DNMT1 molecular beacon, Hinp1I cleavage, fluorescence | inhibition (reported as % activation of signal), % at 10 µM | hit rate 0.83% among 360,000; in the data active means inhibition above about 50%
SUMO1-SIM PPI: alters human SUMO1 binding to SIM partners; hit rate 0.33% among 360,000; P63165; inhibition, % at 20 µM; SUMO1 binding to a labelled peptide, TR-FRET, 1 h; in the data active means inhibition above about 37%
Scp-1 conf: Scp-1 (human) inhibition, single-dose confirmed. shares compounds with Scp-1 inhibitor. recombinant SCP-1 catalytic domain, phosphate release, malachite green absorbance. inhibition, % at 20 µM. hit rate 61% among 2,500. AID 540281;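 further: plate controls were DMSO with enzyme for no effect and buffer wells lacking enzyme for full effect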
MG interference: counter-screen for Scp-1 inhibitors: colorimetric interference; apparent inhibition (interference), % at 20 µM; AID 540313; 2,500 tested, under 10 active; shares compounds with Scp-1 inhibitor; Colorimetric interference counterscreen, malachite green absorbance 630 nm;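 further: compounds added after enzyme reaction finished so only phosphate colour detection is probed; plate controls were DMSO wells with completed Scp-1 reaction for no effect and substrate wells lacking enzyme for full effect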
Scp1 DSF: validation of human Scp-1 inhibitors by thermal shift binding. shares compounds with Scp-1 inhibitor. Recombinant SCP1, Sypro Orange thermal shift Tm. thermal shift relative to vanadate control, % at 40 µM. hit rate 25% among 1,500. AID 540329;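 active means substances whose mean melting-temperature shift, as a percentage of the reference inhibitor's shift, reaches about 5.3%, limit read from the data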;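 further: 0% = Tm of DMSO wells and 100% = Tm with sodium orthovanadate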
Active calls of the source: *; nt = no result given. Sampled rows, rich in hits. Any-hit rate of the full collection: about 2.1%.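 How the source made its calls, unless noted: active means inhibition of at least 30% at 20 µM; inactive means the rest.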

SMILES	Scp-1 inhibitor	LMPTP block	GRK2 aptamer HTS	STEP inh	DNMT1 inh	SUMO1-SIM PPI	Scp-1 conf	MG interference	Scp1 DSF
Cc1nn(Cc2ccccc2Cl)c(C)c1NC(=O)c1noc(C(C)C)c1[N+](=O)[O-]	63.0*	-1.0	0.0	-0.6	0.1	-8.6	-113.0	-9.8	nt
O=C(NCc1ccc2c(c1)OCO2)c1cccc2c1C(=O)N(C1CCCCC1)C2	-1.2	0.1	1.0	3.4	-3.2	2.9	nt	nt	nt
Cn1nnnc1SCC1=C(C(=O)O)N2C(=O)C(NC(=O)Cn3nc(C(F)F)cc3C3CC3)C2SC1 (stereo not given)	56.1*	0.3	18.0	2.9	8.9	1.6	61.4*	-12.9	1.4
O=S(=O)(NCCS(=O)(=O)N1CCN(c2ccc(F)cc2)CC1)c1ccc(F)cc1	nt	0.7	nt	2.5	-3.8	4.9	nt	nt	nt
O=C(Nc1ccc(Cl)c(Cl)c1)Nn1cnnc1	3.0	-0.7	0.0	2.3	-4.4	2.6	nt	nt	nt
CO[C@H]1CN(C)C(=O)c2ccc(NC(=O)C3CCC3)cc2OC[C@H](C)N(Cc2ccccn2)C[C@@H]1C	nt	-1.2	nt	nt	nt	0.1	nt	nt	nt
CC1=NN(c2nc(-c3ccc(C)cc3)cs2)C(=O)C1N=Nc1ccccc1O (stereo not given)	58.0*	2.0	0.0	1.6	14.7	19.7	70.9*	-17.5	7.4*
COc1ccc2cc(C(=O)Nc3ccc(O)cc3)sc(=O)c2c1OC	-4.4	0.2	0.0	-3.1	-3.3	-5.7	nt	nt	nt
O=C(O)c1ccc(COc2ccccc2/C=C2\NC(=O)N(Cc3ccccc3F)C2=O)cc1	30.4	2.6	0.0	1.6	-0.7	-11.6	nt	nt	nt
O=C(COc1ccccc1[N+](=O)[O-])Nc1cccc(S(=O)(=O)NC2=NCCCCC2)c1	62.0*	1.0	4.0	-1.4	6.8	-8.1	73.6*	-10.1	4.0
CCC(C)(C)NC(=O)C(c1ccccn1)N(C(=O)c1csnn1)C1CCCCC1 (stereo not given)	3.4	0.2	0.0	0.7	-1.1	-0.7	nt	nt	nt
O=C(O)c1cc(S(=O)(=O)N2CCN(S(=O)(=O)c3ccc4ccccc4c3)CC2)ccc1Br	59.0*	1.4	21.0	8.3	33.8	8.1	62.6*	-16.2	8.7*
N=C1S/C(=C\c2ccco2)C(=O)N1c1ccc2c(c1)OCO2	78.9*	27.9	4.0	12.7	8.6	2.5	46.1*	-15.9	-2.5
CO[C@@]1(NC(=O)Cc2cccs2)C(=O)N2C(C(=O)O)=C(COC(N)=O)CS[C@@H]21	51.7*	-0.9	2.0	5.4	6.3	8.5	40.9*	-10.1	1.8
CCc1ccc(NC(=O)C(=O)N/N=C(\C)CC(=O)NCc2ccc(Cl)cc2)cc1	79.5*	-0.4	1.0	-2.3	17.3	-1.3	-2.7	-10.1	nt
CC(=O)Nc1ccc2c(c1)C(C)(C)C(C)N2C (stereo not given)	82.0*	nt	2.0	nt	nt	nt	-5.6	-11.5	nt
CC[N+](CC)(CC)CC(=O)Nc1ccc(SC(F)F)cc1	60.0*	-0.5	5.0	-2.7	-1.4	-1.9	-9.6	-1.3	nt
Cc1cc(CC(=O)O)c2oc(-c3ccoc3)cc(=O)c2c1	75.2*	nt	16.0	nt	nt	nt	45.9*	-15.3	5.0
Cc1ccc(S(=O)(=O)N2[C@@H](CCO)OC[C@H]2C(C)C)cc1	nt	-2.1	nt	nt	nt	-3.5	nt	nt	nt
CC(=O)Nc1cccc(-c2ccnc3c2CC(C)(C(=O)Nc2ccc(Cl)c(C(F)(F)F)c2)O3)c1 (stereo not given)	nt	4.6	nt	-3.4	-35.5	15.0	nt	nt	nt
